Blank lines part the entries; values can stand above or below the molecule they belong to. The source made the active and inactive calls. The calls are words filed in the database; no cut-off is given here.
Experiments:
[1] = Non-competitive inhibition of Escherichia coli B thymidine kinase using [2-14C]-thymidine as substrate assessed as formation of [14C]-TMP after 10 mins by Lineweaver-Burk double reciprocal plot analysis; details: read-out: I50
Procedure, shortened: (§1)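 Fraction V E. coli thymidine kinase was assayed with MgATP 5.7 mM and Mg/Mn salts in Tris-HCl at 37 °C for 10 min, reading [14C]TMP after electrophoresis. Four or more thymidine levels (20–160 μM) were used at each of two inhibitor levels plus an inhibitor-free control, all in duplicate. Ki (competitive) or I50 (noncompetitive) came from replots of Lineweaver-Burk slopes against inhibitor concentration, reproducible to ±7%.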

Escherichia coli B [2] = test: Activation of Escherichia coli B thymidine kinase using [2-14C]-thymidine as substrate assessed as formation of [14C]-TMP at 0.1 mM after 10 mins by liquid scintillation spectrometric analysis relative to control
Procedure, shortened: (§2)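 E. coli thymidine kinase (fraction V, purified from frozen cells; 7.2 × 10⁻⁶ units per assay) in Tris-HCl 71 mM, MgCl2 2.85 mM, MnCl2 0.71 mM, ATP 5.7 mM, BSA and [2-14C]thymidine 82 μM with test compound. The mixture was held at 37 °C for 10 min, then boiled. [14C]TMP was resolved by paper electrophoresis (pH 7.6) and scintillation-counted, with the unincubated blank subtracted.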

Escherichia coli B [3] = test: Activation of Escherichia coli B thymidine kinase using [2-14C]-thymidine as substrate assessed as formation of [14C]-TMP at 0.5 mM after 10 mins by liquid scintillation spectrometric analysis relative to control; procedure, shortened: as §2
Escherichia coli B [4] = test: Activation of Escherichia coli B thymidine kinase using [2-14C]-thymidine as substrate assessed as formation of [14C]-TMP at 8 mM after 10 mins by liquid scintillation spectrometric analysis relative to control; procedure, shortened: as §2
Escherichia coli B [5] = test: Activation of Escherichia coli B thymidine kinase using [2-14C]-thymidine as substrate assessed as formation of [14C]-TMP at 2 mM after 10 mins by liquid scintillation spectrometric analysis relative to control; procedure, shortened: as §2
[6] = Competitive inhibition of Escherichia coli B thymidine kinase using [2-14C]-thymidine as substrate assessed as formation of [14C]-TMP after 10 mins by Lineweaver-Burk double reciprocal plot analysis; details: read-out: Ki(app); procedure, shortened: as §1
Escherichia coli B [7] = test: Activity of Escherichia coli B thymidine kinase assessed as [14C]-TMP formation at 775 uM after 1 hr by liquid scintillation spectrometric analysis relative to thymidine; details: tested as the 14C-labelled form
Escherichia coli B [8] = test: Inhibition of Escherichia coli B thymidine kinase using [2-14C]-thymidine as substrate assessed as formation of [14C]-TMP at 1 mM after 10 mins by liquid scintillation spectrometric analysis relative to control; procedure, shortened: as §2
Escherichia coli B [9] = test: Inhibition of Escherichia coli B thymidine kinase using [2-14C]-thymidine as substrate assessed as formation of [14C]-TMP at 0.5 mM after 10 mins by liquid scintillation spectrometric analysis relative to control; procedure, shortened: as §2
Escherichia coli B [10] = test: Inhibition of Escherichia coli B thymidine kinase using [2-14C]-thymidine as substrate assessed as formation of [14C]-TMP at 2 mM after 10 mins by liquid scintillation spectrometric analysis relative to control; procedure, shortened: as §2
Escherichia coli B [11] = test: Non-competitive inhibition of Escherichia coli B thymidine kinase using [2-14C]-thymidine as substrate assessed as formation of [14C]-TMP at 16 mM after 10 mins by Lineweaver-Burk double reciprocal plot analysis
Escherichia coli B [12] = test: Inhibition of Escherichia coli B thymidine kinase using [2-14C]-thymidine as substrate assessed as formation of [14C]-TMP at 16 mM after 10 mins by liquid scintillation spectrometric analysis relative to control; procedure, shortened: as §2
Escherichia coli B [13] = test: Activation of Escherichia coli B thymidine kinase using [2-14C]-thymidine as substrate assessed as formation of [14C]-TMP at 1 mM after 10 mins by liquid scintillation spectrometric analysis relative to control; procedure, shortened: as §2
Escherichia coli B [14] = test: Activity of Escherichia coli B thymidine kinase assessed as [14C]-TMP formation at 450 uM after 1 hr by liquid scintillation spectrometric analysis; details: tested as the 14C-labelled form
Escherichia coli B [15] = test: Activity of Escherichia coli B thymidine kinase assessed as [14C]-TMP formation at 500 uM after 1 hr by liquid scintillation spectrometric analysis; details: tested as the 14C-labelled form
Escherichia coli B [16] = test: Inhibition of Escherichia coli B thymidine kinase using [2-14C]-thymidine as substrate assessed as formation of [14C]-TMP at 4 mM after 10 mins by liquid scintillation spectrometric analysis relative to control; procedure, shortened: as §2
Escherichia coli B [17] = test: Inhibition of Escherichia coli B thymidine kinase using [2-14C]-thymidine as substrate assessed as formation of [14C]-TMP at 8 mM after 10 mins by liquid scintillation spectrometric analysis relative to control; procedure, shortened: as §2

IC50 [1]: 47500 µM
Structure (SMILES): O=c1ccn([C@@H]2O[C@H](CO)[C@@H](O)[C@H]2O)c(=O)[nH]1 [URIDINE]

IC50 [1]: 2750 µM
Structure (SMILES): Cc1cn([C@H]2C[C@H](N)[C@@H](CO)O2)c(=O)[nH]c1=O [3-AMINO- 3-DEOXYTHYMIDINE]

Activity (Escherichia coli B [2]): -2%
Activity (Escherichia coli B [3]): -1%
Activity (Escherichia coli B [4]): 65%
Activity (Escherichia coli B [5]): 42%
Structure (SMILES): Cc1cn([C@H]2C[C@H](O)[C@@H](C[S+]([O-])CCC(=O)O)O2)c(=O)[nH]c1=O (stereo partly specified)

IC50 [1]: 320 µM
Structure (SMILES): CCS[C@H]1C[C@H](n2cc(C)c(=O)[nH]c2=O)O[C@@H]1CO

Structure (SMILES): Cc1cn([C@H]2C[C@H](O)[C@@H](CN)O2)c(=O)[nH]c1=O
Ki [6]: 320 µM

Activity (Escherichia coli B [7]): < 0.021%
Structure (SMILES): CC(=O)NCc1cn([C@H]2C[C@H](O)[C@@H](CO)O2)c(=O)[nH]c1=O

inhibition (Escherichia coli B [8]): 25%
inhibition (Escherichia coli B [9]): 14%
Structure (SMILES): NCc1cn([C@H]2C[C@H](O)[C@@H](CO)O2)c(=O)[nH]c1=O

Structure (SMILES): CCC(=O)NCC(O)[C@H]1O[C@@H](n2cc(C)c(=O)[nH]c2=O)C[C@@H]1O (single isomer, unassigned; more polar)
Ki [6]: 6600 µM

inhibition (Escherichia coli B [9]): 9%
inhibition (Escherichia coli B [10]): 12%
Structure (SMILES): CCCCNC[C@H]1O[C@@H](n2cc(C)c(=O)[nH]c2=O)C[C@@H]1O

inhibition (Escherichia coli B [11]): inactive
inhibition (Escherichia coli B [12]): 0%
Structure (SMILES): CCOC1N([C@H]2C[C@H](O)[C@@H](CO)O2)C(=O)NC(=O)C1(C)Br (single isomer, unassigned; less polar)

Activity (Escherichia coli B [3]): 15%
Activity (Escherichia coli B [5]): 25%
Activity (Escherichia coli B [13]): 28%
Structure (SMILES): Cc1cn([C@H]2C[C@H](O)[C@@H](CSCCO)O2)c(=O)[nH]c1=O

inhibition (Escherichia coli B [8]): 0%
inhibition (Escherichia coli B [9]): 0%
Structure (SMILES): CC(=O)NC[C@H]1O[C@@H](n2cc(C)c(=O)[nH]c2=O)C[C@@H]1O

inhibition (Escherichia coli B [9]): 0%
inhibition (Escherichia coli B [10]): 0%
Structure (SMILES): CC(=O)NCCC(=O)Nc1cn([C@H]2C[C@H](O)[C@@H](CO)O2)c(=O)[nH]c1=O

Structure (SMILES): CC(=O)NCC(O)[C@H]1O[C@@H](n2cc(C)c(=O)[nH]c2=O)C[C@@H]1O (mixture of isomers)
Ki [6]: 2000 µM

Activity (Escherichia coli B [14]): inactive
Activity (Escherichia coli B [15]): inactive
Structure (SMILES): CC(=O)NCC(O)[C@H]1O[C@@H](n2cc(C)c(=O)[nH]c2=O)C[C@@H]1O (stereo partly specified)

inhibition (Escherichia coli B [8]): 14%
inhibition (Escherichia coli B [10]): 14%
Structure (SMILES): CC(=O)N(C)CCCCN(C)C[C@H]1O[C@@H](n2cc(C)c(=O)[nH]c2=O)C[C@@H]1O

inhibition (Escherichia coli B [9]): 0%
inhibition (Escherichia coli B [10]): 0%
Structure (SMILES): CCNc1ccn([C@H]2C[C@H](O)[C@@H](CO)O2)c(=O)n1

inhibition (Escherichia coli B [9]): 0%
inhibition (Escherichia coli B [10]): 0%
Structure (SMILES): CCNc1cn([C@H]2C[C@H](O)[C@@H](CO)O2)c(=O)[nH]c1=O

Activity (Escherichia coli B [2]): 61%
Activity (Escherichia coli B [3]): 60%
Activity (Escherichia coli B [4]): 35%
Activity (Escherichia coli B [5]): 62%
Structure (SMILES): Cc1cn([C@H]2C[C@H](O)[C@@H](CSCCCC(=O)O)O2)c(=O)[nH]c1=O

Structure (SMILES): CC(=O)NCC(O)[C@H]1O[C@@H](n2cc(C)c(=O)[nH]c2=O)C[C@@H]1O (stereo in doubt; 4a)
Ki [6]: 1250 µM

Activity (Escherichia coli B [2]): -5%
Activity (Escherichia coli B [4]): 22%
Activity (Escherichia coli B [5]): -4%
Structure (SMILES): CC[S+]([O-])C[C@H]1O[C@@H](n2cc(C)c(=O)[nH]c2=O)C[C@@H]1O (stereo partly specified)

inhibition (Escherichia coli B [9]): 15%
inhibition (Escherichia coli B [10]): 15%
Structure (SMILES): CC(=O)Nc1cn([C@H]2C[C@H](O)[C@@H](CO)O2)c(=O)[nH]c1=O

Structure (SMILES): CCC(=O)NCC(O)[C@H]1O[C@@H](n2cc(C)c(=O)[nH]c2=O)C[C@@H]1O (single isomer, unassigned; less polar)
Ki [6]: 850 µM

IC50 [1]: 650 µM
inhibition (Escherichia coli B [8]): 59%
inhibition (Escherichia coli B [9]): 45%
Structure (SMILES): CCCCCn1c(=O)c(C)cn([C@H]2C[C@H](O)[C@@H](CO)O2)c1=O

inhibition (Escherichia coli B [11]): inactive
inhibition (Escherichia coli B [12]): 17%
inhibition (Escherichia coli B [10]): 11%
Structure (SMILES): CCOC1N([C@H]2C[C@H](O)[C@@H](CO)O2)C(=O)NC(=O)C1(C)Br (single isomer, unassigned)

inhibition (Escherichia coli B [9]): 23%
inhibition (Escherichia coli B [10]): 40%
Structure (SMILES): N#Cc1cn([C@H]2C[C@H](O)[C@@H](CO)O2)c(=O)[nH]c1=O

Structure (SMILES): CCCCCCNC[C@H]1O[C@@H](n2cc(C)c(=O)[nH]c2=O)C[C@@H]1O
Ki [6]: 2600 µM

IC50 [1]: 1250 µM
inhibition (Escherichia coli B [8]): 44%
inhibition (Escherichia coli B [9]): 30%
Structure (SMILES): CCn1c(=O)c(C)cn([C@H]2C[C@H](O)[C@@H](CO)O2)c1=O

inhibition (Escherichia coli B [9]): 0%
inhibition (Escherichia coli B [10]): 0%
Structure (SMILES): Nc1ccn([C@H]2C[C@H](O)[C@@H](CO)O2)c(=O)n1

inhibition (Escherichia coli B [8]): 0%
inhibition (Escherichia coli B [10]): 0%
Structure (SMILES): CC(=O)N(C)CCN(C)C[C@H]1O[C@@H](n2cc(C)c(=O)[nH]c2=O)C[C@@H]1O

Activity (Escherichia coli B [2]): 120%
Activity (Escherichia coli B [3]): 126%
Activity (Escherichia coli B [4]): 106%
Activity (Escherichia coli B [5]): 125%
Structure (SMILES): Cc1cn([C@H]2C[C@H](O)[C@@H](CSCCC(=O)O)O2)c(=O)[nH]c1=O

inhibition (Escherichia coli B [8]): 35%
inhibition (Escherichia coli B [9]): 18%
Structure (SMILES): CCCn1c(=O)ccn([C@H]2C[C@H](O)[C@@H](CO)O2)c1=O

IC50 [1]: 28000 µM
Structure (SMILES): Nc1cn([C@H]2C[C@H](O)[C@@H](CO)O2)c(=O)[nH]c1=O

Activity (Escherichia coli B [2]): 70%
Activity (Escherichia coli B [3]): 63%
Activity (Escherichia coli B [5]): 46%
Structure (SMILES): CCSC[C@H]1O[C@@H](n2cc(C)c(=O)[nH]c2=O)C[C@@H]1O

Structure (SMILES): O=c1ccn([C@H]2C[C@H](O)[C@@H](CO)O2)c(=O)[nH]1 [DEOXYURIDINE]
Ki [6]: 290 µM

inhibition (Escherichia coli B [16]): 28%
inhibition (Escherichia coli B [17]): 36%
Structure (SMILES): CCNC[C@H]1O[C@@H](n2cc(C)c(=O)[nH]c2=O)C[C@@H]1O

inhibition (Escherichia coli B [8]): 0%
inhibition (Escherichia coli B [9]): 0%
Structure (SMILES): CCCC(=O)NC[C@H]1O[C@@H](n2cc(C)c(=O)[nH]c2=O)C[C@@H]1O

inhibition (Escherichia coli B [8]): 39%
inhibition (Escherichia coli B [9]): 28%
Structure (SMILES): CCCn1c(=O)c(C)cn([C@H]2C[C@H](O)[C@@H](CO)O2)c1=O

inhibition (Escherichia coli B [8]): 14%
inhibition (Escherichia coli B [10]): 14%
Structure (SMILES): CC(=O)N(C)CCCCCCN(C)C[C@H]1O[C@@H](n2cc(C)c(=O)[nH]c2=O)C[C@@H]1O

inhibition (Escherichia coli B [8]): 22%
inhibition (Escherichia coli B [9]): 12%
Structure (SMILES): CCn1c(=O)ccn([C@H]2C[C@H](O)[C@@H](CO)O2)c1=O

IC50 [1]: 6100 µM
Structure (SMILES): CC(=O)N[C@H]1C[C@H](n2cc(C)c(=O)[nH]c2=O)O[C@@H]1CO
